Screening data: PubChem BioAssay, several laboratories
Hits are enriched below; roughly 2.6% of the tested compounds scored in any of these assays.
EP2 mod = modulators of human EP2 prostaglandin E2 receptor; P43116; EP2-expressing cells, cAMP HTRF FRET, PGE2 co-stimulation; induction, % at 25 µM; hit rate 0.83% among 260,000; AID 940;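 active = compounds whose cAMP rise, as percent of the full-agonist control response, exceeds 60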;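 note: rat C6 glioma line stably carrying human EP2 under a CMV promoter; the protocol text gives 20 µM as final concentration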
Target sequence (P43116 whole entry, looked up): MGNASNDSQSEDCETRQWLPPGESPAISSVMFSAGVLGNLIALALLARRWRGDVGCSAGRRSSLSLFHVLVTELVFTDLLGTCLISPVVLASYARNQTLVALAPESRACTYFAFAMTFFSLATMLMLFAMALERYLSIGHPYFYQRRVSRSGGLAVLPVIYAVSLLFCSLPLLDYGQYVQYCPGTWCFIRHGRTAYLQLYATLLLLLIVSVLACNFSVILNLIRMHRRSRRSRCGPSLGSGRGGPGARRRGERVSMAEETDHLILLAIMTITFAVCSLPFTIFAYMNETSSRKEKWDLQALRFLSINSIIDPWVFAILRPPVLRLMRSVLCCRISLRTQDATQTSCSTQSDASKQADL
Granule exo inh = blocks lytic granule exocytosis; TALL-104 LAMP-1 surface exposure, flow cytometry; cells stimulated with thapsigargin and PMA; hit rate 0.66% among 360,000; inhibition, % at 10 µM; AID 651702;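 active = inhibition above about 55%, limit read from the data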
MC4R barr agon = human MC4R agonism via beta-arrestin. hit rate 0.98% among 360,000. U2OS MC4R beta-arrestin complementation, luminescence; percent of melanotan II response, DMSO zero. activation, % at 8.9 µM;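 active = activation above a per-plate cutoff, the mean activation of sample wells on that plate plus 3 SD, cut at about 8% in these data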
Target sequence (P32245 whole entry, looked up): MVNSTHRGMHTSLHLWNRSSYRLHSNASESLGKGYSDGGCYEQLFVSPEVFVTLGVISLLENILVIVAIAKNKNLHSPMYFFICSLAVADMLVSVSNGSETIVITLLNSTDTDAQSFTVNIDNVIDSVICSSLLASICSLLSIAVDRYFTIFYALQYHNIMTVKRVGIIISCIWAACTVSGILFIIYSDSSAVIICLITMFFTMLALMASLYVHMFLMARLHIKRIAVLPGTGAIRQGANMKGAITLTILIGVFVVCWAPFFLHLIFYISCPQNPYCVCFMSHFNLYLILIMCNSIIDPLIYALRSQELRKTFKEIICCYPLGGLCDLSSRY
T cell HTS = T cell immune modulators affecting CD8 T cell-vesicle binding | response (vesicle binding), % at 7 µM | 2C CD8+ T cell-vesicle binding, flow cytometry; stronger effect = lower value | hit rate 0.068% among 330,000;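 active = response, share of CD8 T cells binding vesicles, and their 90th percentile fluorescence all below set limits, cut at about 80% in these data, passing the limit was not always enough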;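 note: values below 100% mean blocked vesicle binding to the CD8+ T cells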
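Incubation: binding step 1.5 h, 37 °C, antibody labelling 20 min, ice; system: murine 2C transgenic CD8+ T lymphocytes; technique: cytometric PE anti-B7-1 and Alexa647 anti-CD8 signals after 1% paraformaldehyde fixation; also added: QL9-charged Drosophila Ld/ICAM-1/B7-1 vesicles; control set: naked versus QL9-loaded vesicles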
MC4R antagonist = antagonists of human melanocortin 4 receptor (MC4R). P32245. MC4R-expressing cells, MTII-stimulated cAMP, LANCE TR-FRET. inhibition, % at 6.5 µM. hit rate 0.48% among 360,000;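 active = inhibition above its plate's cutoff, the mean of tested wells on that plate plus 3 SD, cut at about 29% in these data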
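Assay system: U2OS cells stably expressing human melanocortin 4 receptor (MC4R) / Dosing: 6.5 µM / Timing: compound 30 min, challenge 1 h, detection 1 h / Measured by: Eu-cAMP/anti-cAMP TR-FRET, emission 671 nm / Replicates: singlicate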
EP2 antag = blocks the human prostaglandin E2 receptor EP2 | P43116 | C6 glioma cells expressing human EP2, cAMP TR-FRET; cells stimulated with saturating PGE2 | inhibition, % at 25 µM | hit rate 0.52% among 260,000 | AID 1422;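 active = percent inhibition above 40 after rounding to a whole number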;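 note: rat C6 glioma host cells with rolipram phosphodiesterase inhibitor present; the protocol text gives 20 µM as final concentration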
MC4R barr conf = human MC4R beta-arrestin agonism confirmation | shares compounds with MC4R barr agon | U2OS MC4R beta-arrestin recruitment, luminescence; scaled DMSO 0%, Melanotan II 100% | activation, % at 8.9 µM | hit rate 31% among 2,400;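 active = mean activation across replicates above the hit cutoff set in the earlier primary screen, cut at about 8% in these data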
MOR-DOR barr ag = counter-screen for MC4R agonists: agonists of mu-delta opioid heterodimer. U2OS PathHunter beta-arrestin, beta-gal luminescence; percent of deltorphin B response, DMSO zero. hit rate 5.8% among 2,400. shares compounds with MC4R barr agon. activation, % at 9.2 µM;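 active = mean activation across replicates exceeds the hit threshold derived in the earlier primary screen, cut at about 18% in these data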
Granule exo CP1 = lytic granule exocytosis inhibition; shares compounds with Granule exo inh; TALL-104 cells, LAMP-1 externalization, flow cytometry; stimulated with PMA plus thapsigargin; inhibition, % at 10 µM; hit rate 11% among 1,500; in the data active = inhibition above about 60%
Hits are given with their value; - = inactive; . = no result given.

SMILES	EP2 mod	Granule exo inh	MC4R barr agon	T cell HTS	MC4R antagonist	EP2 antag	MC4R barr conf	MOR-DOR barr ag	Granule exo CP1
CCC(=O)N1c2ccc(S(=O)(=O)NCc3ccccc3)cc2CC1C (stereo not drawn)	.	-	-	-	-	.	.	.	.
N#C/C(=C/C1=C(N2CCOCC2)C(=C/c2ccc(Cl)cc2)/CC1)C(=O)Nc1ccccc1F	.	-	-	.	-	.	.	.	.
CCC(C(=O)Nc1nnc(-c2ccco2)s1)c1ccccc1 (stereo not drawn)	-	-	10.5	-	-	-	-	-	.
N=c1n(CC(=O)c2ccc(Br)s2)c2ccccc2n1Cc1ccccc1	-	76.9	13.8	-	-	-	13.2	18.1	-
CCOC(=O)c1c(CSc2ccc(CC)cc2)oc2ccc(O)c(CN(C)C)c12	.	80.4	20.2	-	-	.	15.5	-	-
COc1ccc(F)cc1-c1cc(NC(C)=O)c2ncc(-c3cccc(C(F)(F)F)c3)n2c1	.	58.3	19.0	.	-	.	14.7	-	-
O=C(Cc1cccs1)Nc1cccc(-c2nc3cc4ccccc4cc3[nH]2)c1	-	65.6	10.6	-	-	117.3	13.9	-	-
CC(C)(c1ccccc1)c1ccc(OCC(O)CNC2CCN(Cc3ccccc3)CC2)cc1 (stereo not drawn)	-	61.6	25.4	-	-	-	-	19.0	85.0
COc1cccc(NC(=O)c2cc(-c3ccncc3)nc3c(C)cc(C)cc23)c1	-	-	-	-	-	-	.	.	.
CCOC(=O)c1c(NC(=O)CC(C)=O)sc(C)c1C	-	.	.	.	.	-	.	.	.
O=C(CCc1ccccc1)OCC(=O)c1cccc([N+](=O)[O-])c1	-	-	-	-	-	-	.	.	.
O=C(CCC1CCCN(Cc2ccc3c(c2)OCCO3)C1)NCc1ccc(F)c(F)c1 (stereo not drawn)	-	-	-	-	-	-	.	.	.
Cc1ccc(C#CC(C)(O)C(C)(C)C)cn1 (stereo not drawn)	-	-	-	-	-	-	.	.	.
N#Cc1c(-c2ccccc2)nc(-c2ccccc2)nc1N1CCOCC1	-	-	-	-	-	-	.	.	.
O=C(Nc1ccc(-c2nc3ccccc3[nH]2)cc1)c1ccccc1NS(=O)(=O)c1ccc(F)cc1	-	67.8	14.7	-	-	-	-	-	-
Clc1ccc(/C=C\c2nccc3c2[nH]c2ccccc23)cc1	-	87.7	14.0	.	-	-	-	-	-
CC(=O)OCCN(C)c1cc(SC(C)C)c2nonc2c1[N+](=O)[O-]	-	-	-	-	-	-	.	.	.
COc1ccc(C(CCNCc2ccc(OC(C)C)cc2)C(C)C)cc1 (stereo not drawn)	-	78.4	14.7	-	-	-	-	-	-
COc1ccc2[nH]c3c(C)c4ccncc4c(C)c3c2c1	-	70.2	13.7	-	-	87.4	28.1	-	-
COc1ccccc1N(CC(=O)NCCSCc1ccccc1)S(=O)(=O)c1ccc(C)cc1	.	90	-	-	-	.	.	.	-
O=C(Nc1ccccc1)NC1CCNCC1	-	.	.	.	.	-	.	.	.
c1ccc(-c2ccccc2OCCN2CCOCC2)cc1	-	-	-	-	-	-	.	.	.
COc1ccc(-n2nc3c(N4CCC(C(=O)NCc5cccc(C)c5)CC4)nnc(C)c3c2C)cc1	.	-	-	-	-	.	.	.	.
CCOc1ccc(N(CC(=O)NC2CCCCCC2)S(=O)(=O)c2ccccc2)cc1	.	-	-	-	-	.	.	.	.
CCOc1cc(CNCCc2ccc(S(N)(=O)=O)cc2)ccc1OCc1ccc(Cl)cc1	-	103.0	12.1	-	-	-	70.6	58.3	94.4
SMILES	EP2 mod	Granule exo inh	MC4R barr agon	T cell HTS	MC4R antagonist	EP2 antag	MC4R barr conf	MOR-DOR barr ag	Granule exo CP1
O=C(CCCc1ccccc1)Nc1ccnn1C1CCN(Cc2ccc(Cl)cc2)CC1	.	-	-	-	-	.	.	.	.
CC(C)c1ccc(NC(=S)N2CCN(S(=O)(=O)c3ccccc3)CC2)cc1	.	65.3	-	-	-	.	.	.	-
Clc1ccc(CN2CCc3c([nH]c4ccccc34)C2)cc1Cl	.	58.0	14.9	-	-	.	45.4	23.1	-
CCOC(=O)c1ccc(NC(=S)Nc2cccc(C)n2)cc1	-	-	22	-	-	-	-	-	.
CC(C)c1ccc(-c2csc(NC(=O)c3cccs3)c2C(=O)O)cc1	-	-	-	-	-	-	.	.	.
CC(CCN1CCN(c2ccc(F)cc2)CC1)c1ccccc1 (stereo not drawn)	.	57	-	-	-	.	.	.	-
COc1ccc(CNCCC(c2ccc(OC(C)C)cc2)c2ccccc2OC)cc1OC (stereo not drawn)	.	-	-	-	-	.	.	.	.
O=C(Nc1nc(-c2nc3ccccc3s2)cs1)c1ccc(S(=O)(=O)N2CCOCC2)cc1	-	62	-	-	-	.	.	.	-
C/C(=N\O)c1ccccc1C(=O)O	-	-	-	-	-	-	.	.	.
CC(=O)c1ccc(NC(=O)CN2CCC(C(=O)c3ccc(F)cc3)CC2)cc1	.	-	-	-	-	.	.	.	.
Cc1cc(C)c(C#N)c(SCC(=O)Nc2ccc(C)c(C)c2)n1	-	.	.	.	.	-	.	.	.
Cc1c(NC(=O)c2c(O)c3ccccc3n(C)c2=O)c(=O)n(-c2ccccc2)n1C	-	-	-	-	-	-	.	.	.
CCOc1ccccc1CNC(=O)C1CCN(c2nnc(C)c3c(C)n(-c4ccc(C)cc4)nc23)CC1	.	57.6	10.0	-	-	.	-	-	88.5
CN(C)CCOc1ccc(-c2c(-c3ccccc3)sc3ccccc23)cc1	.	-	22.6	-	-	.	38.4	-	.
CC(C)(C)c1cc(C(=O)Nc2ccc(F)cc2)n(Cc2ccc(F)cc2)n1	-	66.7	9.6	-	-	-	-	-	-
COc1cc(Cn2ccnc2)c(OC)cc1Cn1ccnc1	-	-	-	-	-	-	.	.	.
COc1cc(OC)cc(C(=O)NC(c2ccccc2)c2ccccc2)c1	.	-	-	-	-	.	.	.	.
OC(CNCCC1C=Nc2ccccc21)Cn1c2ccc(Cl)cc2c2cc(Cl)ccc21 (stereo not drawn)	-	70.8	17.2	-	-	-	-	31.2	-
CCc1ccc(CNC(=O)C2CCCN(c3nnc(C)c4c(C)n(-c5ccccc5)nc34)C2)cc1 (stereo not drawn)	.	57.7	19.4	-	-	.	-	-	87.2
